The list is not random: actives were taken first. Their share in the collection is about 3.5%.
MrgX1 allo act = human MrgX1 positive allosteric modulation, primary screen. Q96LB2. MrgX1-HEK293, Fluo-4 calcium flux, FDSS; hits give high values. 0.63% of 310,000 active. B-score at 10 µM;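 active means plate-corrected calcium response at least 3 library SD above typical, normal starting fluorescence, not activating the receptor alone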;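 further: compound read alongside a low EC10 to EC30 dose of BAM8-22 agonist; peak minus trough fluorescence over baseline measured at the second addition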
Target sequence (Q96LB2 whole entry, looked up): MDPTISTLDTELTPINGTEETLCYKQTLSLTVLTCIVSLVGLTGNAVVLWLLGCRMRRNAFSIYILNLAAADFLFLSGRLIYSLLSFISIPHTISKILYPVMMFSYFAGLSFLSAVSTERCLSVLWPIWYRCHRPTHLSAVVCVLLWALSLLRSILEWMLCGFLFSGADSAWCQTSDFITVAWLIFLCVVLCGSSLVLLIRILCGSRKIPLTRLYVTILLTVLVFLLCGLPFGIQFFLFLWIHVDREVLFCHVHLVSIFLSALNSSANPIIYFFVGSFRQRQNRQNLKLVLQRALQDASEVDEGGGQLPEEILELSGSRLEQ
MrgX1 agonist = agonists of human MrgX1 receptor. Q96LB2. MrgX1-HEK293 cells, Fluo-4 calcium fluorescence, agonist mode; hits give high values. B-score at 10 µM. 0.44% of 310,000 active;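 active means calcium response B-score plate-corrected fluorescence ratio at least 3 library SD, with starting fluorescence B-score inside 5 SD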
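Test system: Stable human MrgX1 HEK293 cell line | Schedule: Overnight plating before 1 h dye loading | Read-out basis: Baseline-normalised fluorescence change ratio, B-scored | Detection: Kinetic calcium dye fluorescence, Fluo-4 NW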
MrgX1 antagonist = antagonists of human MrgX1 receptor; Q96LB2; MRGX1-HEK293 calcium flux, Fluo-4, BAM8-22 antagonism; hits give low values; B-score at 10 µM; 1.3% of 310,000 active; AID 588676;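 active means calcium-response B-score plate-corrected more than 3 library SD below zero, starting fluorescence within 5 deviations, no agonist response on first addition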;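 further: peak minus trough fluorescence over baseline after final BAM8-22 challenge near maximal dose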
RGS4 act = potentiators or activators of RGS4 | B-score at 10 µM | AID 463111 | 0.92% of 310,000 active | HEK293 M3R/inducible RGS4, carbachol calcium flux Fluo4; hits give low values;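 active means B-score of the integrated calcium signal more than 4 SD below the library mean, with starting fluorescence not abnormally high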;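 further: negative B-score means reduced calcium response which marks RGS4 activation or potentiation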
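Material: Inducible-RGS4 HEK293 cells carrying M3 receptor; also added: carbachol at ECmax as muscarinic agonist stimulus; incubation: compound preincubation 20 min at room temperature before agonist; signal: Fluo4-AM (2 µM) calcium-flux fluorescence, kinetic read; measure: integrated calcium ratio converted to B score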
RGS4 inh = inhibitors of human RGS4. P49798. HEK293 M3R/RGS4 inducible, Fluo-4 calcium flux; hits give high values; triggered by carbachol at its EC20. B-score at 10 µM. 0.45% of 310,000 active;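 active means B-score, a plate-corrected calcium signal, over three deviations above library mean, with baseline fluorescence within five deviations of library mean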;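 further: RGS4 expression induced by doxycycline in cells with stable M3 receptor; B-score is computed from the integrated fluorescence ratio over baseline after carbachol; higher B-score means a larger calcium signal and so more RGS4 inhibition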
Target sequence (P49798 whole entry, looked up): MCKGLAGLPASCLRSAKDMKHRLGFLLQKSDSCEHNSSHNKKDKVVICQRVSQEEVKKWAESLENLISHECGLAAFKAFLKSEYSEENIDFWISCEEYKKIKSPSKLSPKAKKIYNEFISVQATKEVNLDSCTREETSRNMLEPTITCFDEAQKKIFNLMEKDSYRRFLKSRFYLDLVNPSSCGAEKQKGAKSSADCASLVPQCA
MrgX1 PAM conf = human MrgX1 positive allosteric modulation, re-confirmation; shares compounds with MrgX1 allo act; 13% of 1,200 active; AID 602413; activation (ratio percentage), % at 10 µM; MrgX1-HEK293, Fluo-4 calcium fluorescence, FDSS;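 active means ratio at least 3 SD above the weak peptide control, stable starting fluorescence, no direct agonism earlier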;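 further: compound followed by low BAM8-22 agonist challenge near EC20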
MrgX1 antag conf = reconfirmed antagonist of human MrgX1 receptor signaling. shares compounds with MrgX1 antagonist. MrgX1-HEK293, BAM8-22 calcium flux, Fluo-4; hits give low values. remaining BAM8-22 calcium response % of control (hits give low values), % at 10 µM. 19% of 2,300 active. AID 602420;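 active means remaining agonist calcium response no higher than 100% minus 3 SD of agonist-only control wells, with starting fluorescence near control levels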;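 further: agonist BAM8-22 given at a near maximal EC90 to ECmax level; peak minus minimum fluorescence divided by baseline after agonist addition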
HEK293 Ca flux = activity in parental HEK293 cells lacking MrgX1. shares compounds with MrgX1 antagonist. Fluo-4 calcium fluorescence, FDSS. fluorescence ratio F(max-min)/F0 at 10 µM. 2% of 4,000 active. AID 624111;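 active means duplicate-averaged calcium fluorescence ratio at least three times the standard deviation of buffer wells, a nonspecific response in parental cells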
HEK293 Ca counter = counter-screen for MrgX1 allosteric activators: effect in parental HEK293 cells | shares compounds with MrgX1 antagonist | parental HEK293 calcium flux, Fluo-4 fluorescence ratio; hits give high values | fluorescence ratio F(max-min)/F0 at 10 µM | 0.4% of 4,000 active;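 active means calcium fluorescence ratio, averaged over duplicates, at least 3 SD of the buffer-well ratio, meaning a nonspecific response in receptor-free cells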;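 further: untransfected parental HEK293 lacking MrgX1 used as counterscreen for MrgX1 allosteric activators; fluorescence change taken during the second addition on a kinetic imager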
HEK293 Ca cntr2 = MrgX1 activator counter-screen hit in parental HEK293 cells; shares compounds with MrgX1 antagonist; Fluo-4 calcium fluorescence (FDSS); hits give high values; fluorescence ratio F(max-min)/F0 at 10 µM; 8.7% of 4,000 active;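 active means calcium fluorescence ratio at least three times the spread of buffer wells, meaning a non-specific response in parental cells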
Of the large screens only hits and unclear results are named; the others gave an inactive call (follow-up assays come after a bar, where shown).

CC(C)CNC(=O)c1c(N)n(Cc2ccc3c(c2)OCO3)c2nc3ccccc3nc12	MrgX1 antagonist -5.96 | MrgX1 antag conf inactive | HEK293 Ca flux inactive | HEK293 Ca counter inactive | HEK293 Ca cntr2 53.6
CCCCCn1c(=O)c(C(=O)Nc2ccccc2)c(O)c2ccccc21	none
CC(C)CN(CC(C)C)c1ccc(C=C2C(=O)NC(=S)NC2=O)cc1[N+](=O)[O-]	none
CCCCCn1c(=O)c(C(=O)Nc2cccc(C)c2)c(O)c2ccccc21	MrgX1 antagonist -5.2 | MrgX1 antag conf inactive | HEK293 Ca flux 0.79 | HEK293 Ca counter inactive | HEK293 Ca cntr2 inactive
COc1ccc(C(=O)CN2CCOCC2)cc1F	MrgX1 antagonist -5.17 | MrgX1 antag conf inactive | HEK293 Ca flux inactive | HEK293 Ca counter inactive | HEK293 Ca cntr2 inactive
NCC(O)c1cc(O)c(O)cc1F (stereo not given)	MrgX1 allo act 6.54 (no result: RGS4 act, RGS4 inh) | MrgX1 PAM conf inactive | HEK293 Ca flux inactive | HEK293 Ca counter inactive | HEK293 Ca cntr2 inactive
OC(CNCCc1c[nH]c2ccccc12)c1ccccc1 (stereo not given)	none
O=C(COc1ccc2ccc(=O)oc2c1)N1C[C@H]2C[C@@H](C1)c1cccc(=O)n1C2	none
CCCCn1c(=O)c(C(=O)NCCc2ccccc2)c(O)c2ccccc21	MrgX1 allo act 8.1 | MrgX1 PAM conf inactive | HEK293 Ca flux inactive | HEK293 Ca counter inactive | HEK293 Ca cntr2 inactive
CN1CCc2nc3sc(C(=O)NC4CC4)c(N)c3cc2C1	MrgX1 antagonist -6.6 | MrgX1 antag conf inactive | HEK293 Ca flux inactive | HEK293 Ca counter inactive | HEK293 Ca cntr2 inactive
Cc1cc([N+](=O)[O-])c(Cl)cc1NC(=O)C(C)C	none
OCC[N+]12CCC(CC1)C(C(O)(c1ccccc1)c1ccccc1)C2 (stereo not given)	none
CCCCCn1c(=O)c(C(=O)NC(C)c2ccccc2)c(O)c2ccccc21 (stereo not given)	MrgX1 antagonist -4.75 | MrgX1 antag conf inactive | HEK293 Ca flux inactive | HEK293 Ca counter inactive | HEK293 Ca cntr2 inactive
C=CCN1C(=O)/C(=C/c2ccc3c(c2)CCCN3CCC)C(=O)NC1=S	none
CCOc1cc2c(cc1OCC)-n1cccc1C(c1ccc(C)cc1C)NC2 (stereo not given)	none
CCCCCOc1ccc(C)cc1CN(CCCl)CCCl	none
COC(=O)C1=C(c2cc3ccccc3o2)C[C@@H]2CC[C@H]1N2C(=O)NCc1ccc(F)cc1	MrgX1 allo act 7.9 | MrgX1 PAM conf inactive | HEK293 Ca flux inactive | HEK293 Ca counter inactive | HEK293 Ca cntr2 inactive
C=CCn1c(O)c(C(C)=NCc2ccc3c(c2)OCO3)c(=O)[nH]c1=O	MrgX1 antagonist -4.7 | MrgX1 antag conf inactive | HEK293 Ca flux inactive | HEK293 Ca counter inactive | HEK293 Ca cntr2 inactive
CC(C)c1ccc(N=Cc2c(O)n(C3CC3)c(=S)[nH]c2=O)cc1	none
Cn1c(=O)cc(OCCCC(=O)N2CCC3(CC2)OCCO3)c2ccccc21	MrgX1 antagonist -9.8 | MrgX1 antag conf inactive | HEK293 Ca flux inactive | HEK293 Ca counter inactive | HEK293 Ca cntr2 inactive
O=C(CCc1nnc2ccc(NCc3ccccc3)nn12)N1CCC2(CC1)OCCO2	none
COc1ccc(N2CCN(C(CNC(=O)Oc3ccccc3)c3cccnc3)CC2)cc1 (stereo not given)	MrgX1 antagonist -6.9 | MrgX1 antag conf inactive | HEK293 Ca flux inactive | HEK293 Ca counter inactive | HEK293 Ca cntr2 inactive
O=C1NC(=O)N(Cc2ccccc2)C(=O)/C1=C/c1cnc(-c2ccccc2)nc1	none
COc1cc(/C=C/c2nc3ccccc3c(=O)n2-c2ccccc2O)ccc1O	MrgX1 antagonist -9.3 | MrgX1 antag conf inactive | HEK293 Ca flux inactive | HEK293 Ca counter inactive | HEK293 Ca cntr2 47
COC(=O)OCC12CCC(O1)C1(C)C(=O)OCC21 (stereo not given)	none
Cn1c(O)c(/C=N/N2CCOCC2)c(=O)[nH]c1=S	none
Cc1nnc(SCc2nc3ccccc3c(=O)n2-c2ccccc2Cl)n1N	MrgX1 antagonist -8.23 | MrgX1 antag conf 82.4% | HEK293 Ca flux inactive | HEK293 Ca counter inactive | HEK293 Ca cntr2 inactive
O=C1CN=C(c2ccccc2)c2ccccc2N1	MrgX1 antagonist -7.3 | MrgX1 antag conf inactive | HEK293 Ca flux inactive | HEK293 Ca counter inactive | HEK293 Ca cntr2 inactive
COC(=O)C1=C(c2ccccc2)C[C@@H]2CC[C@H]1N2C(=O)NCC1CC1	MrgX1 antagonist -4.8 | MrgX1 antag conf inactive | HEK293 Ca flux inactive | HEK293 Ca counter inactive | HEK293 Ca cntr2 inactive
CSc1ncc(/C=C2/C(=O)NC(=O)N(c3ccc(C)cc3)C2=O)cn1	none
CN1C(=O)C(=Cc2ccc(N3CCOCC3)o2)C(=O)N(C)C1=S	none
COC(=O)c1ccc(NC(=O)CSc2nc3ccc(N4C(=O)C5C6C=CC(C6)C5C4=O)cc3s2)cc1 (stereo not given)	MrgX1 antagonist -7.39 | MrgX1 antag conf 55.4% | HEK293 Ca flux inactive | HEK293 Ca counter inactive | HEK293 Ca cntr2 inactive
CCOC(=O)C1SC2(C(F)(F)F)CC1(O)c1c(C)cc(C)nc1O2 (stereo not given)	MrgX1 antagonist -7.8 | MrgX1 antag conf inactive | HEK293 Ca flux inactive | HEK293 Ca counter inactive | HEK293 Ca cntr2 inactive
COC(=O)C(O)(c1ccc(N(C)C(=O)c2ccc(Cl)c(Cl)c2)cc1)C(F)(F)F (stereo not given)	MrgX1 antagonist -7.79 | MrgX1 antag conf inactive | HEK293 Ca flux inactive | HEK293 Ca counter inactive | HEK293 Ca cntr2 inactive
O=[N+]([O-])NC1=NCN(Cc2ccco2)CN1Cc1ccco1	none
C=CCn1c(O)c(/C=N/NC(=O)c2ccncc2)c(=O)[nH]c1=O	none
CCOC(=O)c1c(/N=C/C2C(=O)NC(=S)NC2=O)sc2c1CCC2	MrgX1 antagonist -7.5 | MrgX1 antag conf inactive | HEK293 Ca flux inactive | HEK293 Ca counter inactive | HEK293 Ca cntr2 inactive
COc1cc2[nH]c(C(=O)N3CCC4(CC3)OCCO4)cc2c(OC)c1OC	none
NC(=O)c1cn(C2OC(CO)C(O)C2O)c2ncnc(N)c12 (stereo not given)	none

High-throughput results deposited in PubChem BioAssay by Johns Hopkins Ion Channel Center.
